FID counter: compounds displacing fluorescent DNA intercalator, primary screen, artefact control for HCV NS3 helicase inhibitor project, biochemical, FID fluorescence; inhibition, % at 7.9 µM; DNA fluorescent intercalator displacement; 290,000 tested, 0.17% active; AID 1845, 2009; in the data active = inhibition above about 37%;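 note: 0% = vehicle and 100% = reference compound; higher means more ethidium bromide displaced from hairpin DNA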
HIF act: HIF pathway transcriptional activators, primary screen, cell-based, U2OS HRE-luciferase, luminescence; U2OS HRE-luciferase reporter; normalized: DMSO 0%, desferrioxamine 100%; activation, % at 7.5 µM (by protocol); 300,000 tested, 0.32% active; AID 1910, 2009;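 active = mean activation of at least 10% of the iron chelator positive control signal, with at least half of replicates also reaching 10%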
PP5 inh: PP5 phosphatase inhibitors, primary screen, biochemical, fluorescence. Serine/threonine-protein phosphatase 5 (Homo sapiens), P53041. purified PP5c, OMFP substrate fluorescence. inhibition, % at 6.7 µM. 320,000 tested, 0.18% active. AID 1987, 2009;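 active = inhibition above the campaign's mean inhibition across all tested compounds plus 3 SD, cut at about 9.5% in these data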;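 note: 0% = DMSO only and 100% = 100 µM cantharidin control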
NS3 helicase inh: inhibitors of HCV NS3 helicase, primary screen, biochemical, Cy5 molecular beacon fluorescence. Hepatitis C virus NS3 helicase. 290,000 tested, 0.56% active. NS3 helicase DNA unwinding. AID 1800, 2009. inhibition, % at 10.9 µM;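 active = inhibition above the mean of all tested compounds plus 3 SD, set per campaign, cut at about 35% in these data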;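 note: 0% = DMSO wells and 100% = thioflavine S control wells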
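System: NS3 helicase fragment of HCV / Schedule: 1 h at 25 °C / Control set: DMSO alone as 0% and 110 µM thioflavine S as 100% / Reagent: Cy5/quencher beacon DNA duplex and ATP to start / Technique: Cy5 fluorescence / Replication: singlicate / Evaluation: % inhibition of end-to-start signal ratio versus controls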
PP1 counter: PP1-alpha phosphatase inhibitors, primary screen, counter-screen for PP5 inhibitor project, biochemical, fluorescence, OMFP substrate, single point. Serine/threonine-protein phosphatase PP1-alpha catalytic subunit (Homo sapiens), P62136. purified PP1alpha. inhibition, % at 6.7 µM. 320,000 tested, 0.9% active;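 active = inhibition above the mean inhibition of all tested compounds plus 3 SD, computed separately for each screening campaign, cut at about 15% in these data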
Target sequence (P62136 whole entry, looked up): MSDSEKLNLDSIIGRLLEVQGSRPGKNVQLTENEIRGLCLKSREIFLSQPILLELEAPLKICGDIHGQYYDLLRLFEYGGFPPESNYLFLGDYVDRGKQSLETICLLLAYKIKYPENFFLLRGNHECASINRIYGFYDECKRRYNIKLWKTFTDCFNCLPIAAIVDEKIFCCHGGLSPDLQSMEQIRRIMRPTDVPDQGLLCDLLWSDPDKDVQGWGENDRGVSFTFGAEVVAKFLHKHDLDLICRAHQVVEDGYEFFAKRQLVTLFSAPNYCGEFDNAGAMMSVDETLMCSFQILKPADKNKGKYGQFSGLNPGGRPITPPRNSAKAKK
PP1 inh confirm: PP1 phosphatase inhibitors, confirmation, biochemical, fluorescence, OMFP substrate, triplicate; shares compounds with PP1 counter; purified PP1alpha; inhibition, % at 6.7 µM; 1,900 tested, 52% active;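 active = mean PP1 inhibition above a set limit taken from the earlier primary screen, cut at about 15% in these data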
PP5 counter: PP5 phosphatase inhibition by PP1 hits, confirmation, counter-screen for PP1 inhibitor project, biochemical, fluorescence, triplicate | shares compounds with PP1 counter | purified PP5c, OMFP fluorescence | inhibition, % at 6.7 µM | 1,900 tested, 4% active | AID 2360, 2010;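 active = mean PP5 inhibition over triplicate wells above about 9.5% taken from the earlier PP1 screen, limit read from the data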
* marks the source's active call; other numbers are inactive results; / = not tested or not shown. Hits are enriched below; roughly 1.9% of the tested compounds scored in any of these assays.

SMILES	FID counter	HIF act	PP5 inh	NS3 helicase inh	PP1 counter	PP1 inh confirm	PP5 counter
COCCn1c(=N)c(C(=O)NCCc2ccc(OC)cc2)cc2c(=O)n3cccc(C)c3nc21	14	0	0	-4	0	/	/
O=C(COc1ccc(Br)cc1)NCCCNC(=O)c1ccncc1	-7	0	4	1	-2	/	/
COC(=O)C1=C(CSc2nncn2C)NC(=O)NC1c1cc(C)ccc1C (stereo not given)	-5	0	2	-4	1	/	/
CCCCN1C(=O)C(=O)N(CC(=O)Nc2ccccc2C(=O)OCC)C1=O	-24	-1	-3	0	-4	/	/
O=C(NCC1CCCO1)c1ccc(COc2ccccc2)cc1 (stereo not given)	-23	2	-1	5	-1	/	/
CNC(=O)c1c(NC(=O)c2cc(-c3cc(C)c(C)cc3O)n[nH]2)sc2c1CCCC2	-4	0	0	-1	-2	/	/
CCN(c1ccccc1)S(=O)(=O)c1ccc(C(=O)Nc2nnc(-c3ccco3)o2)cc1	-47	0	6	25	19*	23*	2
O=c1ccc2cc3c([nH]c4ccc(Br)cc43)oc-2c1O	-6	-1	8	31	58*	37*	2
COc1ccc2c3c(cccc13)C(=O)N(O)C2=O	0	0	0	5	26*	42*	-3
O=C(CSc1nnc(-c2ccccc2O)o1)Oc1ccc(OCc2ccccc2)cc1	-2	2	2	6	24*	30*	-5
Cc1cccc(N2CCN(C(=O)c3ccc4c(c3)NC(=O)C(CSCc3cccc(F)c3)N4)CC2)c1C (stereo not given)	-24	0	2	14	23*	29*	-2
COc1ccc(NC(=O)C2(c3ccc(NC(=O)c4ccc(OC(C)=O)cc4)cc3)CCCC2)cc1	-1	0	0	7	18*	24*	-7
O=C(O)C1C2CCC(O2)C1C(=O)Nc1cccc(Cl)c1 (stereo not given)	2	-1	69*	5	70*	17*	25*
CCN(CC)c1ccc2c(C)c(Cl)c(=O)oc2c1	-10	1	1	-9	-4	/	/
O=C(COc1ccc2c(-c3ccccc3)cc(=O)oc2c1)N[C@@H](Cc1c[nH]c2ccc(O)cc12)C(=O)O	-16	0	2	15	1	/	/
C=Cc1c(C)c2cc3[nH]c(cc4nc(cc5nc(cc1[nH]2)C(C)=C5CCC(=O)O)C(CCC(=O)O)=C4C)c(C)c3C=C	/	-1	5	/	61*	41*	4
COc1cc(/C=C2/C(=O)NN(c3ccc(Cl)cc3)C2=O)cc(Br)c1O	-12	-1	4	23	2	/	/
CCOc1cc(C2C(C(=O)c3ccc(C)o3)=C(O)C(=O)N2CCc2ccccc2)ccc1O (stereo not given)	-37	2	2	31	33*	38*	4
CCN(CC)CCCNC(=O)CCC(=O)Nc1ccc2nc(N3CCCCC3)cc(C)c2c1	30	0	1	8	-6	/	/
CCOC(=O)c1c(NC(=O)CSc2nnc3c(n2)[nH]c2ccccc23)sc2c1CCN(C)C2	-3	0	0	-28	18*	11	-1
Cc1ccc(/C=C2\SC(=S)N(C3CCS(=O)(=O)C3)C2=O)cc1 (stereo not given)	-8	0	0	-9	-2	/	/
CC1(C)Cc2c(c(N3CCCC3)nc3sc4c(N5CCNCC5)ncnc4c23)CO1	1	0	2	-33	2	/	/
O=C(Cn1cnc2c(nnn2Cc2ccccc2F)c1=O)NCc1ccco1	1	0	1	1	-1	/	/
COC(=O)C1=C(CSc2nc3c(cc2C#N)CN(C)CC3)OC(N)=C(C#N)C1c1ccc(F)cc1 (stereo not given)	0	0	5	-2	18*	5	5
O=C(CCNc1ccc(Cc2ccncc2)cc1)c1ccc([N+](=O)[O-])cc1	3	0	-1	6	18*	5	-1
SMILES	FID counter	HIF act	PP5 inh	NS3 helicase inh	PP1 counter	PP1 inh confirm	PP5 counter
CC(=O)C1=C(O)C(=O)N(c2cccc(Br)c2)C1c1ccc(Br)cc1 (stereo not given)	-31	0	1	36	29*	25*	-3
Cc1csc(NC(=O)CSc2nnc(-c3ccccc3)o2)n1	-7	0	4	-6	0	/	/
O=C(NN1CCOCC1)c1ccc(F)cc1	-4	0	0	4	20*	-6	-6
COc1cc(/C=C2\C(C)=C(C#N)c3nc(N)c(C#N)c(C)c32)ccc1OCC(=O)O	-15	0	3	12	30*	7	0
Cc1ccc2nc(-c3ccc(SCC(=O)Nc4nnc(C)s4)nc3)[nH]c2c1	-9	/	2	-26	20*	25*	-2
COc1ccc2c(c1)CCc1sc(NC(=O)c3ccco3)nc1-2	4	3	6	-1	-2	/	/
CCOc1ccccc1NC(=O)CSc1nc2nc(-c3cccs3)cc(C(F)(F)F)c2c(=O)[nH]1	-17	0	2	24	21*	15	2
CCc1ccc(NC2CC(=O)N(CCc3ccc(OC)c(OC)c3)C2=O)cc1 (stereo not given)	-21	0	0	9	1	/	/
C#CCOCCOCCOCCNc1nc(N2CCN(C(=O)[C@H]([C@@H](C)CC)n3cc([C@@H](N)CO)nn3)CC2)nc(N2CCN(C(=O)[C@H](Cc3cc4ccccc4[nH]3)n3cc([C@@H](N)Cc4ccc(O)cc4)nn3)CC2)n1	/	0	8	/	24*	-6	2
CC(=O)NC1C(=O)N(CCN2CCOCC2)c2ccc(Br)cc21 (stereo not given)	-1	0	4	5	38*	38*	-2
Cc1ccc(-c2ccc(SCC(=O)Nc3ccc4c(c3)OCCO4)nn2)cc1	-14	2	2	-2	38*	-3	-2

Assay outcomes from PubChem.
